Here are results for 1 molecule from ChEMBL document CHEMBL3352316, “Optimization of physicochemical properties and safety profile of novel bacterial topoisomerase type II inhibitors (NBTIs) with activity against Pseudomonas aeruginosa” (Bioorg Med Chem, 2014).

Bounds are passed on as bounds.

Data set [1] in a line: Fraction unbound in human plasma by LC/MS-MS analysis. Type of data set: ADME, cell-free. In outline:
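Equilibrium dialysis: 10 µM compound was spiked into human plasma against phosphate buffer and rotated at 37 °C for 16 h. Plasma and buffer concentrations were quantified by LC/MS–MS with a C18 column and ESI MRM detection.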

Data set [2] addresses Voltage-gated inwardly rectifying potassium channel KCNH2 (Homo sapiens, UniProt Q12809). Description: Inhibition of human ERG by cell-based patch clamp method. A general note: Patch clamp records ionic current or voltage across a cell membrane.
Data set [3] can be described thus: AUC(infinity) in neutropenic mouse at 150 mg/kg/day, ip bid of total 12 doses. More on the design: dose 150 mg/kg/day, time infinity, route intraperitoneal. The settings on record: plasma. Type of data set: ADME, organism-based. In outline: (§1)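 CD-1 mice were made neutropenic with ip cyclophosphamide, 150 mg/kg at day −4 and 100 mg/kg at day −1, then infected in the thigh with P. aeruginosa PAO1. Dosing was ip, bid q12 from 2 h post-infection, in 5% dextrose with lactic acid pH 5.0. Groups of three mice were killed at timed intervals and cardiac-puncture plasma was analysed by LC–MS/MS.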

Data set [4] is described as follows: AUC(infinity) in neutropenic mouse at 200 mg/kg/day, ip bid of total 12 doses. Format: ADME, organism-based. More on the design: dose 200 mg/kg/day, time infinity, route intraperitoneal. The settings on record: plasma. In outline: as §1
The nature of data set [5]: Ratio of fAUC to MIC in Pseudomonas aeruginosa PAO1 in neutropenic mouse thigh infection model at 150 mg/kg/day, ip bid q12h starting 2 h post infection. The settings on record: route intraperitoneal.
Data set [6] can be described thus: Ratio of fAUC to MIC in Pseudomonas aeruginosa PAO1 in neutropenic mouse thigh infection model at 200 mg/kg/day, ip bid q12h starting 2 h post infection. The settings on record: route intraperitoneal.
Data set [7] is described as follows: AUC(infinity) in neutropenic mouse at 100 mg/kg/day, ip bid of total 12 doses. Format: ADME, organism-based. On the set-up: dose 100 mg/kg/day, time infinity, route intraperitoneal. The settings on record: plasma. In outline: as §1
Data set [8] has as its system Pseudomonas aeruginosa. Nature of the data set: Antimicrobial activity against Pseudomonas aeruginosa PAO1 in neutropenic mouse thigh infection model assessed as log reduction in CFU at 150 mg/kg/day, ip bid q12 regime starting 2 hrs after infection measured 24 hrs post start of treatment relative to control. Type of data set: functional. The settings on record: route intraperitoneal. In outline: (§2)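 CD-1 mice made neutropenic with intraperitoneal cyclophosphamide 4 days (150 mg/kg) and 1 day (100 mg/kg) before thigh infection with P. aeruginosa PAO1, target inoculum 5 × 10⁵ CFU. Groups of five dosed ip in 5% dextrose with lactic acid pH 5.0. Vehicle-only group included. Thighs removed 24 h after treatment start, weighed, homogenized and plated on tryptic soy agar, 37 °C overnight. Log CFU/g reduction is relative to starting inoculum.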

Data set [9] has as its system Canis familiaris. Description: Cardiotoxicity in telemetered dog assessed as prolongation of QTc interval at 56 uM, iv as 1 hr infusion. Type of data set: toxicity, organism-based, Canis lupus familiaris. The settings on record: in vivo, 4 h, in the assay text read “4 hr infusion” for “1 hr infusion”. In outline:
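Dogs were dosed by iv infusion in vehicle adjusted to pH 4. ECG intervals were measured and QTcR was corrected for heart rate by individual-animal correction. % change in QTcR was taken against the matched time point of the same animal on vehicle. Infusion was 1 h at 5 mL/kg/h (5% dextrose) or 4 h at 2 mL/kg/h (5% mannitol/0.1 M tartaric acid), with readings at infusion end.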

For data set [10], the system named is Pseudomonas aeruginosa. Nature of the data set: Antimicrobial activity against Pseudomonas aeruginosa PAO1 in neutropenic mouse thigh infection model assessed as log reduction in CFU at 100 mg/kg/day, ip bid q12 regime starting 2 hrs after infection measured 24 hrs post start of treatment relative to control. Format: functional. The settings on record: route intraperitoneal. In outline:
as §2

Data set [11] can be described thus: Partition co-efficient, log D of the compound at pH 7.4 by shake flask method. Type of data set: physicochemical. The settings on record: buffer. In outline: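 Shake-flask method with 10 mM phosphate buffer pH 7.4 against n-octanol, shaken 1 h at 1200 rpm to equilibrium. Analysis was by LC/UV with MS confirmation.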

Voltage-gated inwardly rectifying potassium channel KCNH2, sequence (Q12809 whole entry): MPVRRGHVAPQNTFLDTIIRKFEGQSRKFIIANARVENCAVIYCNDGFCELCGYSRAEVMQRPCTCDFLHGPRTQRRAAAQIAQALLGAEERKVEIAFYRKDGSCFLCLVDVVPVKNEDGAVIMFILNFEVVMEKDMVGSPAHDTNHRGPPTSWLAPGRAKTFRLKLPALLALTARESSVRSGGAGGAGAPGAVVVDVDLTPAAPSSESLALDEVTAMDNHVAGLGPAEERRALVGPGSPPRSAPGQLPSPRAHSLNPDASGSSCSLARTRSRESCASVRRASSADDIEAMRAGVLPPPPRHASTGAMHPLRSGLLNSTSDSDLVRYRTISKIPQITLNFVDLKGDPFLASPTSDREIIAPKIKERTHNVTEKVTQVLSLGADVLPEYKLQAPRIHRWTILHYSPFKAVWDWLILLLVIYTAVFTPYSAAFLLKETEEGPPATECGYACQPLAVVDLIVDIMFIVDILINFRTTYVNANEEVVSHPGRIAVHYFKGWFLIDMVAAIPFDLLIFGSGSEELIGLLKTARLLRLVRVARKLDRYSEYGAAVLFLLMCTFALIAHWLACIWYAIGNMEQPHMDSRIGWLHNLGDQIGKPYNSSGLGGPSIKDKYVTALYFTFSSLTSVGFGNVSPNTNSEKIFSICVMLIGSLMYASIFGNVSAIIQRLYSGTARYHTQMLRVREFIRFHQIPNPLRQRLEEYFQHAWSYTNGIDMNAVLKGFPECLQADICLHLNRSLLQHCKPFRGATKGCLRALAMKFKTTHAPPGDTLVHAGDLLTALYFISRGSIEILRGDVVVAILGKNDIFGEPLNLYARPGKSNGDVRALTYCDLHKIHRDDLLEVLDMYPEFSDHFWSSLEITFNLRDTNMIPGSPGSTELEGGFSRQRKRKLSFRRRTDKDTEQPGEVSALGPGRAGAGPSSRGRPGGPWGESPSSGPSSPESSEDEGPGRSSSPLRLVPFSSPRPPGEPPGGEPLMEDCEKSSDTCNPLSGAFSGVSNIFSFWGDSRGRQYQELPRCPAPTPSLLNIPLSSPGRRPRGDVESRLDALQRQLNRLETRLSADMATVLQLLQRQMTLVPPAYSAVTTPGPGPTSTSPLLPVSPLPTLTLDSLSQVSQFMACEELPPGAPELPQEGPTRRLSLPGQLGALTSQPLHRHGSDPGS

As for `N[C@@H](Cn1c(=O)cnc2ccc(F)cc21)[C@H]1CC[C@H](NCc2ncc3c(n2)NC(=O)CO3)CC1`, the fraction unbound – broadly, free concentration divided by total concentration – in data set [1] came to 0.73. Besides, the IC50 (commonly the midpoint of a concentration-inhibition curve) in [2] is more than 333 µM. The values for the AUC(0-inf) in data set [3], in data set [4] and in data set [7] were 20100 ng·h/mL, 29900 ng·h/mL and 14800 ng·h/mL, respectively. Further, the fAUC/MIC in data set [5] worked out at 16; in data set [6], 23. Moreover, the FC amounted to 1.3 in data set [8] and 0.2 in [10]. In addition, the Activity in data set [9] stood at 9%. Further, the logD (usually the decadic logarithm of the distribution of all forms, ionised or not, between an organic phase and buffer at a given pH) in [11] is -0.32.
